From ChEMBL document CHEMBL1127299, “Inhibition of peptidylglycine alpha-amidating monooxygenase by N-substituted homocysteine analogs” (J Med Chem, 1994)
Non-standard residues stand in square brackets, D forms with d. Residues, ends and D or L forms follow the SMILES beside them. ξ: configuration not given here. *: point of attachment. Hydrocinnamoyl = O=C(CCc1ccccc1)*; hCys = N[C@@H](CCS)C(=O)O; Nle = CCCC[C@H](N)C(=O)O; Cbz = O=C(OCc1ccccc1)*; Boc = CC(C)(C)OC(=O)*; ξhCys = NC(CCS)C(=O)O; OBn = c1ccc(CO*)cc1

How the values were obtained:
[1] = molecular target: T1, Peptidylglycine alpha-amidating monooxygenase (Rattus norvegicus, UniProt P14925); test: Inhibitory activity against peptidylglycine alpha-amidating monooxygenase (PAM) was determined; type: functional
T1 sequence (P14925 whole entry): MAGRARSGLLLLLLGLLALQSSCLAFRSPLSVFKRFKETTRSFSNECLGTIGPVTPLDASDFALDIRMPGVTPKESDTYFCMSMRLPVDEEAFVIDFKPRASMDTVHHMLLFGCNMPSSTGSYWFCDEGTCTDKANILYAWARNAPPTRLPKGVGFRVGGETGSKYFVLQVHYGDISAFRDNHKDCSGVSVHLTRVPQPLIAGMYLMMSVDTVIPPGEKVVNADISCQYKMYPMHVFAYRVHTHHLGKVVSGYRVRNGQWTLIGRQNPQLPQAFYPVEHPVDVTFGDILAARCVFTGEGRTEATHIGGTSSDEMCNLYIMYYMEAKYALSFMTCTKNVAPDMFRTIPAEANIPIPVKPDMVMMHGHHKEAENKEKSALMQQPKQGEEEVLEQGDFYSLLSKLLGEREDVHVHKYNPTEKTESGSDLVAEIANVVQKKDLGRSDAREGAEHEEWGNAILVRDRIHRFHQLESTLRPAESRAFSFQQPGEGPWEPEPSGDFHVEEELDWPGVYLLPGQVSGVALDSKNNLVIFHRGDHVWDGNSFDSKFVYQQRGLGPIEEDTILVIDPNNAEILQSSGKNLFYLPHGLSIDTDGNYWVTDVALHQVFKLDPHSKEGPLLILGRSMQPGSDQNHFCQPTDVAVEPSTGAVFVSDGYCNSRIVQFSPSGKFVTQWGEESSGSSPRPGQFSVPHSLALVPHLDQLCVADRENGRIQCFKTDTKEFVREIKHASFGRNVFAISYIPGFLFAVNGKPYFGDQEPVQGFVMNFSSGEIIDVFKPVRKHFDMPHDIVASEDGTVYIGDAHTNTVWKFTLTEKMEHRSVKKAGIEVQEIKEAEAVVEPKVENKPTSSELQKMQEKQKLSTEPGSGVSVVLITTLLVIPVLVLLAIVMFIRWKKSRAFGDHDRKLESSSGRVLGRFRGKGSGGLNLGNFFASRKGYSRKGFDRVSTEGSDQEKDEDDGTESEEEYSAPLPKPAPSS
Summary of the method: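 Partially purified PAM (DEAE cartridge, then Sephacryl 300 SF), 13.5 μU, preincubated with inhibitor 20 min at room temperature in 150 mM TES pH 7.0 with 0.001% Triton-100. Started with N-dansyl-D-Tyr-Phe-Gly (2.0 μM) plus ascorbate (3 mM), quenched with EDTA. Seven or more concentrations in duplicate, three runs; IC50 by least squares on log dose–response.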

[2] = molecular target: T2, Peptidylglycine alpha-amidating monooxygenase (Rattus norvegicus) (UniProt P14925); test: (§1) Inhibition of PAM on Substance P biosynthesis in the dorsal root ganglion (DRG) cell culture assay; type: functional, tissue-based; design: concentration or dose not given beside the values; details: concentration not given here
T2 sequence (whole entry): T1 sequence (P14925 whole entry)
Summary of the method: (§2)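 Rat primary dorsal root ganglion neurons cultured without ascorbate for six days. On day 6 inhibitor added (10 μM), then ascorbate 500 μM 12 h later, incubated overnight. SP measured by RIA with an antibody selective for SP over SP-Gly. SP-Gly found by treating a duplicate sample with 3.5 μg PAM and taking the difference in SP; percent inhibition.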

[3] = molecular target: T2, Peptidylglycine alpha-amidating monooxygenase (Rattus norvegicus); test: as §1; type: functional, tissue-based; details: concentration not given here; summary of the method: as §2

Compound | IC50 [1] [nM] | inhibition [2] [%] | inhibition [3] [%]
NC(=O)C[C@H](NC(=O)[C@H](Cc1ccccc1)NC(=O)CCc1ccccc1)C(=O)O (Hydrocinnamoyl-Phe-Asn-OH) | > 10000 |  | 
O=C(O)CC[C@H](NC(=O)[C@H](Cc1ccccc1)NC(=O)CCc1ccccc1)C(=O)O (Hydrocinnamoyl-Phe-Glu-OH) | > 10000 |  | 
CC(C)(C)OC(=O)N[C@H](Cc1ccc(O)cc1)C(=O)N[C@@H](Cc1ccccc1)C(=O)NCC(=O)O | 4000 |  | 
O=C(CCc1ccccc1)N[C@@H](Cc1ccccc1)C(=O)N[C@@H](CS)C(=O)O (Hydrocinnamoyl-Phe-Cys-OH) | 330 |  | 
C[C@H](NC(=O)[C@H](Cc1ccccc1)NC(=O)[C@@H](Cc1ccc(O)cc1)NC(=O)OC(C)(C)C)C(=O)O | > 10000 |  | 
O=C(CCc1ccccc1)N[C@@H](Cc1ccccc1)C(=O)NC(CCS)C(=O)OCc1ccccc1 (stereo partly specified) (Hydrocinnamoyl-Phe-[ξhCys]-OBn) | > 10000 |  | 
CSCC[C@H](NC(=O)CCc1ccccc1)C(=O)NC(CCS)C(=O)O (stereo partly specified) | 18 |  | 
O=C(CCc1ccccc1)N[C@@H](Cc1ccccc1)C(=O)NC(CCS)C(=O)O (stereo partly specified) | 15 | 28 | 
CC(C)(C)OC(=O)N[C@H](Cc1ccc(O)cc1)C(=O)N[C@@H](Cc1ccccc1)C(=O)N[C@@H](CO)C(=O)O | > 10000 |  | 
CCC(C)CC(=O)N[C@@H](Cc1ccccc1)C(=O)N[C@@H](CCS)C(=O)O (stereo partly specified) | 29 | 10 | 
O=C(N[C@@H](Cc1ccccc1)C(=O)NC(CCS)C(=O)O)c1cc2ccccc2[nH]1 (stereo partly specified) | 8 | 42 | 
O=C(CCc1ccccc1)N[C@@H](Cc1ccccc1)C(=O)N[C@@H](CCS)C(=O)O | 10 | 25 | 
N[C@H](Cc1ccc(O)cc1)C(=O)N[C@@H](Cc1ccccc1)C(=O)NCC(=O)O | > 10000 |  | 
O=C(CCc1ccc(Cl)c(Cl)c1)N[C@@H](Cc1ccccc1)C(=O)NC(CCS)C(=O)O (stereo partly specified) | 55 | 37 | 
O=C(N[C@@H](Cc1ccccc1)C(=O)NC(CCS)C(=O)O)c1ccc2ccccc2c1 (stereo partly specified) | 10 | 67 | 
CC(C)(C)OC(=O)N[C@@H](Cc1ccccc1)C(=O)N[C@@H](CCS)C(=O)O (Boc-Phe-[hCys]-OH) | 53 |  | 
CN(C)c1cccc2c(S(=O)(=O)N[C@H](Cc3ccc(O)cc3)C(=O)N[C@@H](Cc3ccccc3)C(=O)NCC(=O)O)cccc12 | 4200 |  | 

Next, values leading:

IC50 [1] [nM] | inhibition [2] [%] | inhibition [3] [%] | Compound
> 10000 | 37 |  | O=C(CCc1ccccc1)N[C@@H](Cc1ccccc1)C(=O)NC1CCSC1=O (stereo partly specified)
> 10000 |  |  | O=C(O)C[C@H](NC(=O)[C@H](Cc1ccccc1)NC(=O)CCc1ccccc1)C(=O)O (Hydrocinnamoyl-Phe-Asp-OH)
39 | 34 |  | CC(C)(C)OC(=O)N[C@H](Cc1ccccc1)C(=O)N[C@@H](Cc1ccccc1)C(=O)N[C@@H](CCS)C(=O)O
300 |  |  | CC(C)C[C@H](NC(=O)CCc1ccccc1)C(=O)NC(CCS)C(=O)O (stereo partly specified) (Hydrocinnamoyl-Leu-[ξhCys]-OH)
18 | 40 |  | O=C(N[C@@H](Cc1ccccc1)C(=O)N[C@@H](CCS)C(=O)O)OCc1ccccc1 (Cbz-Phe-[hCys]-OH)
23 |  | 7 | CCCC[C@H](NC(=O)CCc1ccccc1)C(=O)NC(CCS)C(=O)O (stereo partly specified) (Hydrocinnamoyl-[Nle]-[ξhCys]-OH)
1600 |  |  | O=C(CCc1ccccc1)N[C@@H](Cc1ccccc1)C(=O)NCCCS
7500 |  |  | O=C(CCc1ccccc1)NC(CCS)C(=O)O (stereo unspecified)
340 |  |  | CC(C)(C)OC(=O)N[C@H](Cc1ccc(O)cc1)C(=O)N[C@@H](Cc1ccccc1)C(=O)N[C@@H](CS)C(=O)O
160 |  |  | CC(C)[C@H](NC(=O)CCc1ccccc1)C(=O)NC(CCS)C(=O)O (stereo partly specified) (Hydrocinnamoyl-Val-[ξhCys]-OH)
610 |  |  | O=C(CCc1ccccc1)N[C@@H](Cc1ccccc1)C(=O)N[C@H](CCS)C(=O)O
3500 |  |  | O=C(O)CNC(=O)[C@H](Cc1ccccc1)NC(=O)[C@@H](Cc1ccc(O)cc1)NC(=O)OCc1ccccc1
14 | 22 |  | O=C(COc1ccccc1)N[C@@H](Cc1ccccc1)C(=O)NC(CCS)C(=O)O (stereo partly specified)
